High-throughput results (PubChem BioAssay)
Neddylation inh – inhibitors of cullin neddylation, primary screen, biochemical, TR-FRET, uHTS, NAE and Ubc12; actives 0.58% (n = 360,000); AID 651699, 2012; NEDD8-conjugating enzyme Ubc12 (Homo sapiens) + NEDD8-activating enzyme E1 regulatory …; inhibition, % at 25 µM; in the data active means inhibition above about 36%
Target sequence (P61081 whole entry, looked up): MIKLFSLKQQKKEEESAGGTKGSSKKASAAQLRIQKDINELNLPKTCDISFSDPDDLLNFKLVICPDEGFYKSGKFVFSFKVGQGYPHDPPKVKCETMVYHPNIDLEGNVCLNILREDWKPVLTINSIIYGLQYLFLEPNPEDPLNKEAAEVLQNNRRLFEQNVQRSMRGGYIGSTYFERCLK
Target sequence (Q13564 whole entry, looked up): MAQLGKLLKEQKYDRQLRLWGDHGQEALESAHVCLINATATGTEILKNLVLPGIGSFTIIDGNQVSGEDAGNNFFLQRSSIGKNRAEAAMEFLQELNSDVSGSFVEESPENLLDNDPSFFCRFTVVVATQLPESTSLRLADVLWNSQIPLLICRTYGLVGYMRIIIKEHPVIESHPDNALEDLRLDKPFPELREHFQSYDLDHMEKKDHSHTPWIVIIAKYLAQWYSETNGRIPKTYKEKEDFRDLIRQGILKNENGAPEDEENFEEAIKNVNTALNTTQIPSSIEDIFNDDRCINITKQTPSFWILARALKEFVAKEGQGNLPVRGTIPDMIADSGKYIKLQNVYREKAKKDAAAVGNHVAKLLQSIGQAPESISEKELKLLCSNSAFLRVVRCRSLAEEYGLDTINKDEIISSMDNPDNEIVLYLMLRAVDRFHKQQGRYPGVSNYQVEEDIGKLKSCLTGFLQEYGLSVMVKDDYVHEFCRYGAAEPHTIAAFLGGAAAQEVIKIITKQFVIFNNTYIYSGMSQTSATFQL
PfM18AAP inh-1 – PfM18AAP inhibitors, malaria aminopeptidase, primary screen, biochemical, QFRET, recombinant enzyme; H-Glu-NHMec fluorogenic cleavage; inhibition, % at 7.35 µM; M18 aspartyl aminopeptidase (Plasmodium falciparum 3D7); actives 1.2% (n = 290,000);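 active means inhibition above the campaign mean inhibition over all tested compounds plus 3 SD, cut at about 28% in these data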
PfGluPho inh – PfG6PD enzyme inhibitors, primary screen, biochemical, fluorescence intensity, uHTS | actives 0.78% (n = 350,000) | inhibition, % at 20 µM | AID 504690, 2011 | PfGluPho enzyme, NADPH resazurin-diaphorase fluorescence | glucose-6-phosphate dehydrogenase-6-phosphogluconolactonase (Plasmodium falciparum 3D7);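 active means inhibition reaching at least a set limit at 20 µM in the primary screen, cut at about 59% in these data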
HKDC1 inhibitor – HKDC1 hexokinase inhibitors, primary screen, biochemical, fluorescence, uHTS; inhibition, % at 20 µM; AID 493160, 2011; actives 0.16% (n = 340,000); Q2TB90; recombinant HKDC1, G6PDH/diaphorase resazurin coupled fluorescence;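 active means inhibition above about 35% when tested at 20 µM, limit read from the data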
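Test system: Recombinant HKDC1 (HK5) hexokinase enzyme, produced in-house | Input: HKDC1 at 5 µg/mL | Buffer or medium: Tris pH 8.0 buffer with MgCl2, Tween-20, BSA, BME | Schedule: 90 min reaction incubation at room temperature, dark | Technique: Resazurin-to-resorufin fluorescence via G6PDH and diaphorase coupling, 525/613 nm | Controls: DMSO wells with and without enzyme mix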
PfM18AAP inh-2 – PfM18AAP inhibitors, malaria aminopeptidase, confirmation, biochemical, QFRET, recombinant enzyme, triplicate | shares compounds with PfM18AAP inh-1 | H-Glu-NHMec fluorogenic cleavage | inhibition, % at 7.35 µM | actives 28% (n = 2,400);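 active means mean inhibition over replicate wells above the hit cutoff set for the earlier primary screen, cut at about 29% in these data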
CTSL1 confirm – cathepsin L1 inhibitors, retest, confirmation, counter-screen for PFM18AAP inhibitor project, biochemical, QFRET, triplicate; shares compounds with PfM18AAP inh-1; purified cathepsin L1, Z-Leu-Arg-MCA fluorescence; inhibition, % at 5.96 µM; 2,400 tested, under 10 active; AID 2178, 2009;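 active means average inhibition across replicates above the hit cutoff set in the earlier primary screen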
Of the large screens only hits and unclear results are named; the others gave an inactive call (follow-up assays come after a bar, where shown). In the library only some 2.2% were active in any assay of this set; here they are far more common.

COc1cc(-c2c(C#N)c(N)nc3c2c(C)nn3-c2ccc(C)c(C)c2)cc(OC)c1OC	none
Cc1ccc(S(=O)(=O)N(C)CC(=O)N2CC(C)OC(C)C2)cc1 (stereo unspecified)	none
NC(=O)C1CCN(C(=O)COc2ccc(Nc3ccccc3)cc2)CC1	PfM18AAP inh-1 34 | PfM18AAP inh-2 inactive | CTSL1 confirm inactive
CCNC(=O)c1cccc(S(=O)(=O)N2CCCCCC2)c1	PfM18AAP inh-1 36 | PfM18AAP inh-2 inactive | CTSL1 confirm inactive
COc1cc(CN2CCCCCC2)c([N+](=O)[O-])cc1OC	PfM18AAP inh-1 32.6 | PfM18AAP inh-2 inactive | CTSL1 confirm inactive
O=C(CSc1ncn[nH]1)OCN1C(=O)c2ccccc2C1=O	PfM18AAP inh-1 85 | PfM18AAP inh-2 88 | CTSL1 confirm inactive
COc1cc(/C=N/Nc2ccc(C(=O)O)cc2)ccc1O	PfM18AAP inh-1 50.5 | PfM18AAP inh-2 inactive | CTSL1 confirm inactive
Cc1cc(=O)[nH]c(SCC(=O)NNC(=O)Cc2ccccc2)n1	PfM18AAP inh-1 35.5 | PfM18AAP inh-2 inactive | CTSL1 confirm inactive
Cc1nc(N)nc(N)c1-c1ccc([N+](=O)[O-])cc1	none (no result: PfM18AAP inh-1)
C/C(=N\Nc1ccc2nncn2n1)c1ccccn1	PfM18AAP inh-1 40.0 | PfM18AAP inh-2 inactive | CTSL1 confirm inactive
C=CCOc1c(Br)cc(CNc2ccc(NC(=O)CCC)cc2)cc1OCC	none
CC1(C)OC2C(CO)OC(n3cnc4c(=S)nc[nH]c43)C2O1 (stereo unspecified)	PfM18AAP inh-1 31.9 | PfM18AAP inh-2 inactive | CTSL1 confirm inactive
c1ccc2c(c1)NCC1CCCN21 (stereo unspecified)	PfM18AAP inh-1 37.4 | PfM18AAP inh-2 inactive | CTSL1 confirm inactive
COc1ccccc1N(C(=O)CCl)c1cn(C(C)=O)c2ccccc12	none
Cc1cc(C)cc(Nc2nc(-c3ccc(S(=O)(=O)N4CCCC4)cc3)cs2)c1	none (not shown: Neddylation inh)
CCCCC(=O)Nc1cc(C)c(NC(=O)c2ccco2)cn1	none
COc1ccc(NC(=O)NNC(=O)CCc2ccc(O)c(O)c2)cc1OC	PfM18AAP inh-1 81.8 | PfM18AAP inh-2 61.5 | CTSL1 confirm inactive
CCOc1ccccc1NC(=O)Nn1cnnc1	PfM18AAP inh-1 60 | PfM18AAP inh-2 44 | CTSL1 confirm inactive
CC(C)c1onc(C(=O)NC(C)c2ccccc2)c1[N+](=O)[O-] (stereo unspecified)	none
COc1ccc(/C=C/C(=O)Nn2cnnc2)cc1	PfM18AAP inh-1 80.5 | PfM18AAP inh-2 70.9 | CTSL1 confirm inactive
Cc1ccc(C(OCC(O)CNCc2ccc(F)cc2)c2ccccc2)cc1 (stereo unspecified)	none
CCOc1ccc2[nH]cc(C(=O)O)c(=O)c2c1	PfM18AAP inh-1 51 | PfM18AAP inh-2 inactive | CTSL1 confirm inactive
CCOC(=O)c1sc(NC(=O)C2CCCO2)c(C(=O)OC)c1C (stereo unspecified)	none (no result: Neddylation inh, PfGluPho inh, HKDC1 inhibitor)
CN(Cc1nc2ccccc2c(=O)[nH]1)C(=O)c1cccc(NC(=O)c2cccs2)c1	none (no result: PfM18AAP inh-1)
COc1ccc([C@H]2C[C@@H](O)[C@H](n3cc(COC(=O)c4ccccc4)nn3)CN2C(=O)C2CCCCC2)cc1	none (no result: PfM18AAP inh-1, HKDC1 inhibitor)
O=C(O)c1cn[nH]c1-n1cnnn1	PfM18AAP inh-1 65 | PfM18AAP inh-2 65 | CTSL1 confirm inactive
O=C(Cc1ncn[nH]1)NCCc1ccccc1	PfM18AAP inh-1 32.2 | PfM18AAP inh-2 40.0 | CTSL1 confirm inactive
COc1cccc(-c2nn(-c3ccccc3)cc2CO)c1	none
COc1cc2c(cc1OC)C(COc1cccc(C(F)(F)F)c1)NCC2 (stereo unspecified)	none
CC/C(Cc1ccccc1)=N\NC(=O)c1cc([N+](=O)[O-])cc([N+](=O)[O-])c1	PfM18AAP inh-1 41 | PfM18AAP inh-2 inactive | CTSL1 confirm inactive
Cc1ccc(CNC(=O)COc2ccc(S(=O)(=O)N3CCCC3)cc2)cc1	none
COc1ccc(N2C(=O)c3ccccc3NC2c2ccccc2O)cc1 (stereo unspecified)	none (not shown: Neddylation inh)
CC(C)Cn1c(N)c(/C=N/NC(=O)c2ccc(Cl)cc2)c(=O)n(C)c1=O	none (not shown: Neddylation inh)
COc1cc(-c2csc(C)n2)ccc1O	none
O=S1(=O)c2ccc(Br)cc2N2CCC[C@@H]2CN1C1CC1	none (no result: PfM18AAP inh-1)
Cc1cc(C)cc(NC(=O)CN2CCC(NC(=O)c3ccccc3F)CC2)c1	none
Fc1ccc(-n2c(=S)[nH]c3cccnc32)cc1	PfM18AAP inh-1 36.7 | PfM18AAP inh-2 inactive | CTSL1 confirm inactive
O=C(O)CCC(=O)Nc1sc2c(c1C(=O)Nc1ccccc1)CCCCC2	PfM18AAP inh-1 37 | PfM18AAP inh-2 inactive | CTSL1 confirm inactive
N#CC1=C(N)C(C#N)(C#N)C2(CCC3(CC2)OCCO3)C2CC3(CC=C12)OCCO3 (stereo unspecified)	PfM18AAP inh-1 55.2 | PfM18AAP inh-2 inactive | CTSL1 confirm inactive
CC(C)(C)NC(=O)CC1C[C@H](C(=O)N2CCCCC2)[C@@]2(CCc3ccccc3)c3[nH]c4ccccc4c3CCN2C1=O (stereo partly specified)	none (no result: PfM18AAP inh-1)
CCc1nnc(N/N=C/c2c(Cl)cccc2Cl)n1N	PfM18AAP inh-1 56 | PfM18AAP inh-2 inactive | CTSL1 confirm inactive
CC[n+]1c(C)sc2cc(OC)ccc21	PfM18AAP inh-1 37 | PfM18AAP inh-2 inactive | CTSL1 confirm inactive
C=CCn1c(SCC(=O)Nc2ccccc2OC)nnc1-c1ccccn1	none
COc1ccc(NC(=O)N(C)C[C@@H]2OCc3ccccc3-c3c(n(C)c4ccccc34)C(=O)N([C@H](C)CO)C[C@H]2C)c(OC)c1	none (no result: PfM18AAP inh-1, HKDC1 inhibitor)
Cc1ccc(S(=O)(=O)Nc2ccc(O)c3cccnc23)cc1	PfM18AAP inh-1 48.6 | PfM18AAP inh-2 30.1 | CTSL1 confirm inactive
CC(C)=CCc1c(O)ccc2c1OC(c1ccc(O)c(O)c1)CC2=O (stereo unspecified)	PfM18AAP inh-1 62 | PfM18AAP inh-2 55 | CTSL1 confirm inactive
NS(=O)(=O)c1ccc(NNC(=O)c2cccs2)cc1	PfM18AAP inh-1 54.7 | PfM18AAP inh-2 36.4 | CTSL1 confirm inactive
CN(C)S(=O)(=O)c1cccc(C(=O)C2=C3SC=C(c4ccccc4)N3CC2)c1	PfM18AAP inh-1 34.3 | PfM18AAP inh-2 inactive | CTSL1 confirm inactive
CC1CC(C)CN(S(=O)(=O)c2ccc(C(C)(C)C)cc2)C1 (stereo unspecified)	none
CC(=O)Nc1ccccc1NC(=O)C/C(C)=N/NC(=O)c1ccncc1	none
CCCCN1C(=O)C(CC(=O)NCc2cccs2)CC(C(=O)N(CC)CC)=C1C (stereo unspecified)	none (no result: PfM18AAP inh-1, HKDC1 inhibitor)
Nc1ccc2c(O)cc(S(=O)(=O)O)cc2c1	none (no result: PfM18AAP inh-1)
COc1ccc(C(=O)Nn2cnnc2)c(OC)c1	PfM18AAP inh-1 34 | PfM18AAP inh-2 inactive | CTSL1 confirm inactive
